Key:
Adenosine receptor A3 = target: T1, Adenosine receptor A3 (Homo sapiens, UniProt P0DMS8); test: (§1) Displacement of [3H]-MRE3008F20 from human adenosine A3 receptor expressed in CHO cell membranes after 120 mins by scintillation counting analysis
T1 sequence (P0DMS8 whole entry): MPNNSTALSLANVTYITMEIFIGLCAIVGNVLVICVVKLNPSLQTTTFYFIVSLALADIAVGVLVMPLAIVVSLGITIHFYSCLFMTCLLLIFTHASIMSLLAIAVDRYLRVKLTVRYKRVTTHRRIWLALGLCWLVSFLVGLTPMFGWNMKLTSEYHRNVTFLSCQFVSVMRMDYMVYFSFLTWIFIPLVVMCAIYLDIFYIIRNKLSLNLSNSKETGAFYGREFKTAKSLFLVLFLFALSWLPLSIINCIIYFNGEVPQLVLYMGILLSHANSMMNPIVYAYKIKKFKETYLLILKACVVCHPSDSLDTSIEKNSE
Summary of the method: (§2)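 Membranes from transfected CHO cells in 50 mM Tris HCl, 10 mM MgCl2, 1 mM EDTA, pH 7.4, at 50 µg protein/assay. [3H]MRE3008F20 1 nM with 6-8 ligand concentrations, 120 min at 4 °C. Non-specific binding defined with 1 µM MRE3008F20. GF/B filtration, then scintillation counting. Ki by Cheng-Prusoff, n=3-6, mean ± SEM.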

[1] = target: T2, Adenosine receptor A2b (Homo sapiens) (UniProt P29275); test: Antagonist activity at human adenosine A2B receptor expressed in CHO cells assessed as inhibition of NECA-stimulated cyclic AMP production by scintillation counting analysis in presence of [3H]-cyclic AMP; assay type: cell-based; set-up: inhibition: concentration or dose not given beside the values; conditions: for inhibition: concentration not given here
T2 sequence (whole entry): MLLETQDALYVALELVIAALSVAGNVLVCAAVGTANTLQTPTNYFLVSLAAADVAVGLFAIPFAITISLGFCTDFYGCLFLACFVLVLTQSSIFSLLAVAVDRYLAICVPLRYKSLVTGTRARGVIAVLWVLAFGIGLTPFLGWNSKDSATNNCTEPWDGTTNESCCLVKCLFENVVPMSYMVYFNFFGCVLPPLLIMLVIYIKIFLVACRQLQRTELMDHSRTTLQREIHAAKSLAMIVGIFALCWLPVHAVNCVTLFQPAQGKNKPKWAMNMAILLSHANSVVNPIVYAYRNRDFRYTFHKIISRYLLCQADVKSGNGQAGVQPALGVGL
Summary of the method: (§3)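 Preincubated at 37 °C. A2B: antagonism of NECA (100 nM)-stimulated cAMP. A3: forskolin 1 µM plus Cl-IB-MECA (100 nM). Stopped with cold 6% TCA, then ether-extracted. cAMP measured by competition protein binding with [3H]cAMP. KB derived by modified Cheng-Prusoff (Leff and Dougall), mean ± SEM.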

Adenosine receptor A2a = Adenosine receptor A2a (Homo sapiens, UniProt P29274); test: Displacement of [3H]-ZM241385 from human adenosine A2A receptor expressed in CHO cell membranes after 60 mins by scintillation counting analysis
Summary of the method: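 Membranes from transfected CHO cells in 50 mM Tris HCl, 10 mM MgCl2, pH 7.4, at 50 µg protein/assay. [3H]ZM241385 2 nM with 6-8 competitor concentrations, 60 min at 4 °C. Non-specific binding defined with 1 µM ZM241385. Filtered on GF/B, bound radioactivity counted. Ki via Cheng-Prusoff, n=3-6, mean ± SEM.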

Adenosine receptor A1 = target: T3, Adenosine receptor A1 (Homo sapiens, UniProt P30542); test: (§4) Displacement of [3H]-DPCPX from human adenosine A1 receptor expressed in CHO cell membranes after 120 mins by scintillation counting analysis
T3 sequence (P30542 whole entry): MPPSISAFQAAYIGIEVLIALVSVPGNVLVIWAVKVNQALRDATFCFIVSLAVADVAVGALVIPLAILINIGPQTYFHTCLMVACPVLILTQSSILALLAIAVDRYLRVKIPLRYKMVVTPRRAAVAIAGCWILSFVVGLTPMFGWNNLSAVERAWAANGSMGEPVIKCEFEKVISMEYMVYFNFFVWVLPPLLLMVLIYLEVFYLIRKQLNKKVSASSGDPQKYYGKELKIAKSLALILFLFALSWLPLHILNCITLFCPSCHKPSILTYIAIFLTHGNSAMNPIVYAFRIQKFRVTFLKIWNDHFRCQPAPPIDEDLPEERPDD
Summary of the method: (§5)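 Membranes from transfected CHO cells in 50 mM Tris HCl pH 7.4 at 50 µg protein/assay, pretreated with adenosine deaminase 2 IU/ml. [3H]DPCPX 1 nM against 6-8 antagonist concentrations, 120 min at 25 °C. Non-specific binding defined with 1 µM DPCPX. GF/B filtration, then scintillation counting. Ki by Cheng-Prusoff, n=3-6, mean ± SEM.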

[2] = target: T4, Adenosine receptor A1 (Homo sapiens) (UniProt P30542); test: as §4; set-up: concentration or dose not given beside the values; summary of the method: as §5
T4 sequence (whole entry): T3 sequence (P30542 whole entry)

[3] = target: T5, Adenosine receptor A3 (Homo sapiens) (UniProt P0DMS8); test: Antagonist activity at human adenosine A3 receptor expressed in CHO cells assessed as inhibition of Cl-IB-MECA-mediated suppression of forskolin-induced cyclic-AMP accumulation by scintillation counting analysis in presence of [3H]-cyclic AMP; assay type: cell-based; summary of the method: as §3
T5 sequence (whole entry): T1 sequence (P0DMS8 whole entry)

[4] = target: T5, Adenosine receptor A3 (Homo sapiens); test: as §1; summary of the method: as §2

Chain of Adenosine receptor A2a (P29274 whole entry): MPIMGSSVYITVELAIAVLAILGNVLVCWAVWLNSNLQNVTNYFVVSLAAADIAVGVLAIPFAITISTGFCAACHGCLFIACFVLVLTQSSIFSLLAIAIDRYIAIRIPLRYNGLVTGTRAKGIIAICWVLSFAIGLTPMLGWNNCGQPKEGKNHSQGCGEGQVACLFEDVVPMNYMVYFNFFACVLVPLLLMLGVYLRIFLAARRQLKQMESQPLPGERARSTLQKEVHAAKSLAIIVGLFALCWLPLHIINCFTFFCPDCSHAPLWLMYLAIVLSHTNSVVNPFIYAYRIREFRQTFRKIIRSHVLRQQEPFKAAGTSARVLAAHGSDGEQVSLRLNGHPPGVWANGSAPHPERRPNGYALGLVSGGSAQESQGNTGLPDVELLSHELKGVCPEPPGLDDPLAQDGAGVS

Cn1cc2c(nc(N=C(Nc3ccc(Cl)cc3)Nc3ccc(Cl)cc3)n3nc(-c4ccco4)nc23)n1
Ki (Adenosine receptor A3): 71 nM
Kb [1]: > 1000 nM
inhibition [1]: 2%
Ki (Adenosine receptor A2a): > 1000 nM
inhibition (Adenosine receptor A2a): 11%
Ki (Adenosine receptor A1): > 1000 nM
inhibition [2]: 8%
Kb [3]: 63 nM

Cn1cc2c(nc(N=C(Nc3ccc(F)cc3)Nc3ccc(F)cc3)n3nc(-c4ccco4)nc23)n1
Ki (Adenosine receptor A3): 122 nM
Kb [1]: > 1000 nM
inhibition [1]: 1%
Ki (Adenosine receptor A2a): > 1000 nM
inhibition (Adenosine receptor A2a): 16%
Ki (Adenosine receptor A1): > 1000 nM
inhibition [2]: 1%
Kb [3]: 129 nM

Cn1cc2c(nc(N=C(Nc3ccc([N+](=O)[O-])cc3)Nc3ccc([N+](=O)[O-])cc3)n3nc(-c4ccco4)nc23)n1
Ki (Adenosine receptor A3): 18 nM
Kb [1]: > 1000 nM
inhibition [1]: 1%
Ki (Adenosine receptor A2a): > 1000 nM
inhibition (Adenosine receptor A2a): 1%
Ki (Adenosine receptor A1): > 1000 nM
inhibition [2]: 1%
Kb [3]: 13 nM

COc1cccc(NC(=Nc2nc3nn(C)cc3c3nc(-c4ccco4)nn23)Nc2cccc(OC)c2)c1
Ki (Adenosine receptor A3): 155 nM
Kb [1]: > 1000 nM
inhibition [1]: 1%
Ki (Adenosine receptor A2a): > 1000 nM
inhibition (Adenosine receptor A2a): 18%
Ki (Adenosine receptor A1): > 1000 nM
inhibition [2]: 1%
Kb [3]: 141 nM

CC(C)NC(=Nc1nc2nn(C)cc2c2nc(-c3ccco3)nn12)NC(C)C
Ki (Adenosine receptor A3): 33 nM
Kb [1]: > 1000 nM
inhibition [1]: 3%
Ki (Adenosine receptor A2a): > 1000 nM
inhibition (Adenosine receptor A2a): 1%
Ki (Adenosine receptor A1): > 1000 nM
inhibition [2]: 4%
Kb [3]: 36 nM

COc1ccc(NC(=Nc2nc3nn(C)cc3c3nc(-c4ccco4)nn23)Nc2ccc(OC)cc2)cc1
Ki (Adenosine receptor A3): 42 nM
Kb [1]: > 1000 nM
inhibition [1]: 4%
Ki (Adenosine receptor A2a): > 1000 nM
inhibition (Adenosine receptor A2a): 1%
Ki (Adenosine receptor A1): > 1000 nM
inhibition [2]: 7%
Kb [3]: 42 nM

Cn1cc2c(nc(N=C(Nc3cccc(Cl)c3)Nc3cccc(Cl)c3)n3nc(-c4ccco4)nc23)n1
Ki (Adenosine receptor A3): 89 nM
Kb [1]: > 1000 nM
inhibition [1]: 1%
Ki (Adenosine receptor A2a): > 1000 nM
inhibition (Adenosine receptor A2a): 1%
Ki (Adenosine receptor A1): > 1000 nM
inhibition [2]: 17%
Kb [3]: 74 nM

Cn1cc2c(nc(N=C(Nc3cccc(C(F)(F)F)c3)Nc3cccc(C(F)(F)F)c3)n3nc(-c4ccco4)nc23)n1
Ki (Adenosine receptor A3): 520 nM
Kb [1]: > 1000 nM
inhibition [1]: 2%
Ki (Adenosine receptor A2a): > 1000 nM
inhibition (Adenosine receptor A2a): 1%
Ki (Adenosine receptor A1): > 1000 nM
inhibition [2]: 3%
Kb [3]: 537 nM

Cn1cc2c(nc(N=C(Nc3ccc(Br)cc3)Nc3ccc(Br)cc3)n3nc(-c4ccco4)nc23)n1
Ki (Adenosine receptor A3): 345 nM
Kb [1]: > 1000 nM
inhibition [1]: 1%
Ki (Adenosine receptor A2a): > 1000 nM
inhibition (Adenosine receptor A2a): 10%
Ki (Adenosine receptor A1): > 1000 nM
inhibition [2]: 1%
Kb [3]: 362 nM

Cn1cc2c(nc(N=C(Nc3ccccc3)Nc3ccccc3)n3nc(-c4ccco4)nc23)n1
Ki (Adenosine receptor A3): 79 nM
Kb [1]: > 1000 nM
inhibition [1]: 1%
Ki (Adenosine receptor A2a): > 1000 nM
inhibition (Adenosine receptor A2a): 2%
Ki (Adenosine receptor A1): > 1000 nM
inhibition [2]: 10%
Kb [3]: 67 nM

Cc1ccc(NC(=Nc2nc3nn(C)cc3c3nc(-c4ccco4)nn23)Nc2ccc(C)cc2)cc1
Ki (Adenosine receptor A3): 63 nM
Kb [1]: > 1000 nM
inhibition [1]: 3%
Ki (Adenosine receptor A2a): > 1000 nM
inhibition (Adenosine receptor A2a): 1%
Ki (Adenosine receptor A1): > 1000 nM
inhibition [2]: 6%
Kb [3]: 57 nM

Cn1cc2c(nc(N=C(NC3CCCCC3)NC3CCCCC3)n3nc(-c4ccco4)nc23)n1
Ki (Adenosine receptor A3): 29 nM
Kb [1]: > 1000 nM
inhibition [1]: 4%
Ki (Adenosine receptor A2a): > 1000 nM
inhibition (Adenosine receptor A2a): 3%
Ki (Adenosine receptor A1): > 1000 nM
inhibition [2]: 25%
Kb [3]: 32 nM

CCN/C(=N\c1nc2nn(C)cc2c2nc(-c3ccco3)nn12)NCCCN(C)C
Ki (Adenosine receptor A3): > 1000 nM
inhibition [4]: 19%
Kb [1]: > 1000 nM
inhibition [1]: 1%
Ki (Adenosine receptor A2a): > 1000 nM
inhibition (Adenosine receptor A2a): 3%
Ki (Adenosine receptor A1): > 1000 nM
inhibition [2]: 22%
Kb [3]: > 1000 nM
inhibition ([3]; concentration not given here): 3%

Cn1cc2c(nc(N=C(Nc3ccc(C#N)cc3)Nc3ccc(C#N)cc3)n3nc(-c4ccco4)nc23)n1
Ki (Adenosine receptor A3): 30 nM
Kb [1]: > 1000 nM
inhibition [1]: 1%
Ki (Adenosine receptor A2a): > 1000 nM
inhibition (Adenosine receptor A2a): 1%
Ki (Adenosine receptor A1): > 1000 nM
inhibition [2]: 1%
Kb [3]: 33 nM

— ChEMBL document CHEMBL3580606, “One-pot reaction to obtain N,N'-disubstituted guanidines of pyrazolo[4,3-e][1,2,4]triazolo[1,5-c]pyrimidine scaffold as human A3 adenosine receptor antagonists” (J Med Chem, 2015)
